Reference: ChEMBL document CHEMBL5335771, “Thioxanthenone-based derivatives as multitarget therapeutic leads for Alzheimer's disease” (Eur J Med Chem, 2023)
pIC50: −log10 of the molar value. The source made the active and inactive calls. No cut-off for these calls is given here.

Assays:
[1] = target: Cholinesterase (Equus caballus, UniProt P81908); assay: Inhibition of equine serum BChE using butyrylthiocholine iodide as substrate preincubated for 20 mins followed by substrate addition by DTNB reagent based Ellman's method; format: cell-free
[2] = Cytotoxicity against mouse brain Primary embryonic cortical cell assessed as cell death at 2.5 uM incubated for 5 hrs by propidium iodide dye based spectrofluorometric analysis relative to control; format: toxicity
How it was run: (§1)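 Primary cortical cultures from E16.5 mouse embryo brains, trypsinized, plated on poly-D-lysine, grown in Neurobasal with glutamine, glucose, 5% horse serum and B27; compounds added at 4 DIV. Propidium iodide 30 μM; baseline F1 read 1 h after PI; ex 530/em 645 nm. Fmax after digitonin permeabilization. % death = 100×(Fn−F1)/(Fmax−F1); mean of three independent experiments.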

[3] = Cytotoxicity against mouse brain Primary embryonic cortical cell assessed as cell death at 5 uM incubated for 1 hr by propidium iodide dye based spectrofluorometric analysis relative to control; format: toxicity; how it was run: as §1
[4] = Cytotoxicity against mouse brain Primary embryonic cortical cell assessed as cell death at 5 uM incubated for 5 hrs by propidium iodide dye based spectrofluorometric analysis relative to control; format: toxicity; how it was run: as §1
[5] = Cytotoxicity against mouse brain Primary embryonic cortical cell assessed as cell death at 5 uM incubated for 24 hrs by propidium iodide dye based spectrofluorometric analysis relative to control; format: toxicity; how it was run: as §1
[6] = Cytotoxicity against mouse brain Primary embryonic cortical cell assessed as cell death at 5 uM incubated for 48 hrs by propidium iodide dye based spectrofluorometric analysis relative to control; format: toxicity; how it was run: as §1
[7] = Cytotoxicity against mouse brain Primary embryonic cortical cell assessed as cell death at 10 uM incubated for 4 hrs by propidium iodide dye based spectrofluorometric analysis relative to control; format: toxicity; how it was run: as §1
[8] = Cytotoxicity against mouse brain Primary embryonic cortical cell assessed as cell death at 10 uM incubated for 6 hrs by propidium iodide dye based spectrofluorometric analysis relative to control; format: toxicity; how it was run: as §1
[9] = Cytotoxicity against mouse brain Primary embryonic cortical cell assessed as cell death at 30 uM incubated for 2 hrs by propidium iodide dye based spectrofluorometric analysis relative to control; format: toxicity; how it was run: as §1
[10] = Cytotoxicity against mouse brain Primary embryonic cortical cell assessed as cell death at 30 uM incubated for 48 hrs by propidium iodide dye based spectrofluorometric analysis relative to control; format: toxicity; how it was run: as §1
[11] = Cytotoxicity against mouse brain Primary embryonic cortical cell assessed as cell death at 30 uM incubated for 72 hrs by propidium iodide dye based spectrofluorometric analysis relative to control; format: toxicity; how it was run: as §1
[12] = tested on: SH-SY5Y; assay: Neuroprotective activity against okadaic acid-induced cytotoxicity in human SH-SY5Y cells assessed as increase in cell viability at 50 uM incubated for 24 hrs by MTT assay; format: functional, cell-based
How it was run: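 SH-SY5Y cells grown in DMEM with 10% FBS and plated at 4.5×10^4 cells/well. Incubated 24 h at 37 °C, 5% CO2 with compound (0.1–50 μM) plus okadaic acid 100 nM. Viability by MTT, expressed as % of untreated cells; estradiol and PD38 as positive controls. Mean ± SD of three independent experiments; ANOVA with Dunnett's test.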

Sequence of Cholinesterase (P81908 whole entry): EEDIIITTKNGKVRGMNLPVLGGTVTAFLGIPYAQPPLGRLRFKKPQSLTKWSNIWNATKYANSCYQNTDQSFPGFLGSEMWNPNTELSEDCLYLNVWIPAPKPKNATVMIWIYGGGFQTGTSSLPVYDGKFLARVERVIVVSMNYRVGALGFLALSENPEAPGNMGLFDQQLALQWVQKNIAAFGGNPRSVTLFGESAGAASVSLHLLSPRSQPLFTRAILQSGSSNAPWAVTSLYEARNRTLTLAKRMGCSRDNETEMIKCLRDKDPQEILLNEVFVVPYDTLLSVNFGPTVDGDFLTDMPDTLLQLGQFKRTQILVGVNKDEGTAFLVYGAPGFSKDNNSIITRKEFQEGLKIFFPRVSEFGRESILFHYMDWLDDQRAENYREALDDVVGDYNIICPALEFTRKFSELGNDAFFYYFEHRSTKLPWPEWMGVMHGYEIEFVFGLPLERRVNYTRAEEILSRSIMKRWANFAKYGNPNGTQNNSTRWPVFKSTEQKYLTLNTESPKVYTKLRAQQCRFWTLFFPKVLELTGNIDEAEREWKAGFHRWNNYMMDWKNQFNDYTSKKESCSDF

COc1ccc2sc3c(C)ccc(NCCC4CCN(C)CC4)c3c(=O)c2c1
pIC50 [1]: 6.02 | Activity [2]: 23.8% | Activity [3]: 1.6% | Activity [4]: 32.6% | Activity [5]: 91.3% | Activity [6]: 85.6% | Activity [7]: 52.6% | Activity [8]: 55.7% | Activity [9]: 46.5% | Activity [10]: 88.1% | Activity [11]: 89.4% | Activity [12]: inactive
